Measurements as given in ChEMBL document CHEMBL1240406, “Identification of novel human immunodeficiency virus type 1-inhibitory peptides based on the antimicrobial peptide database” (Antimicrob Agents Chemother, 2010).
Activity calls are given as the source filed them. The calls are words filed in the database; no cut-off is given here. Where a SMILES comes first, the peptide text is derived from it. [ ]: non-standard residue; d: D form. aThr = C[C@H](O)[C@H](N)C(=O)O

Legend:
[1] = Therapeutic index, ratio of TC50 for human CEM-SS cells infected with HIV1 3B to EC50 for HIV1 3B infected in human CEM-SS cells; type: cell-based; details: read-out: TI
In short: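 CEM-SS cells (2.5 × 10^3/well) in RPMI 1640 with 10% heat-inactivated FBS were infected with HIV-1 IIIB (MOI 0.0005–0.001). Peptides were added in triplicate at six serial concentrations, 0.32–100 μg/ml. Cultures were held at 37°C, 5% CO2 for 6 days, then stained with XTT. EC50 (virus inhibition) and TC50 (cell viability) were derived from the XTT read-out, and TI was taken from these.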

[2] = test system: Human immunodeficiency virus 1; assay: Antiviral activity against HIV1 3B infected in human CEM-SS cells assessed as inhibition of viral replication after 6 days by XTT assay; type: functional, organism-based
In short: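 Peptides were added in triplicate at six serial concentrations, 0.32–100 μg/ml. Cultures were held at 37°C, 5% CO2 for 6 days, then stained with XTT. EC50 (virus inhibition) and TC50 (cell viability) were derived from the XTT read-out, and TI was taken from these.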

[3] = Cytotoxicity against human CEM-SS cells infected with HIV1 3B after 6 days by XTT assay; type: cell-based; details: read-out: TC50
Escherichia coli = assay: Antibacterial activity against Escherichia coli K-12; type: functional, organism-based
[4] = Human immunodeficiency virus 1, 3B, CEM-SS, 144 h

| Molecule | selectivity ratio [1] | EC50 [2, 4] [µM] | CC50 at 144 h [3] [µM] | EC50 ([2]; cem-ss) [µM] | Activity (Escherichia coli) |
| --- | --- | --- | --- | --- | --- |
| H-GIWDTIKSMGKVFAGKILQNL-NH2 [Brevinin-2] | 4.49 | 1.65 | 7.42 | – | – |
| CC[C@H](C)[C@H](NC(=O)[C@H](CC(C)C)NC(=O)[C@H](C)NC(=O)[C@@H]1CCCN1C(=O)[C@H](CCCNC(=N)N)NC(=O)[C@@H](N)Cc1ccccc1)C(=O)N[C@H](C(=O)N[C@@H](CCCNC(=N)N)C(=O)N[C@H](C(=O)N[C@@H](CCCCN)C(=O)NCC(=O)N[C@H](C(=O)N[C@@H](CCCNC(=N)N)C(=O)N[C@@H](CC(C)C)C(=O)O)[C@H](C)O)[C@H](C)O)C(C)C [Hyposin-5] (H-FRPALIVR[aThr]KG[aThr]RL-OH) | – | > 61.4 | > 61.4 | – | – |
| H-ILGPVLGLVSRTLRRVLGIL-OH | 3.9 | 2.2 | 8.7 | – | – |
| H-IKWKKLLRAAKRIL-NH2 | < 0.02 | > 57.6 | 1.3 | – | – |
| CC[C@H](C)[C@H](NC(=O)[C@H](CC(C)C)NC(=O)[C@@H]1CCCN1C(=O)[C@H](Cc1ccccc1)NC(=O)[C@H](CC(C)C)NC(=O)[C@@H](N)Cc1ccccc1)C(=O)N[C@H](C(=O)N[C@@H](CO)C(=O)N[C@@H](Cc1ccccc1)C(=O)N[C@@H](CC(C)C)C(=O)N[C@@H](CO)C(=O)N[C@@H](CCCCN)C(=O)N[C@H](C(=O)N[C@@H](CC(C)C)C(=O)O)C(C)C)[C@H](C)O | 2.07 | 16.7 | 34.6 | – | – |
| H-LLKELWTKIKGAGKAVLGKIKGLL-OH [Ponericin L2] | 17.6 | – | 24.7 | 1.4 | – |
| H-VDKPDYRPRPRPPNM-OH [Metalnikowin I] | – | > 54.4 | > 54.4 | – | – |
| H-VFQFLGRIIHHVGNFVHGFSHVF-OH [Clavanin B] | > 5.18 | 7.1 | 37.1 | – | – |
| CC[C@H](C)[C@H](NC(=O)[C@H](CCCNC(=N)N)NC(=O)[C@H](CC(C)C)NC(=O)[C@H](CCC(N)=O)NC(=O)[C@H](CCCCN)NC(=O)[C@H](CC(C)C)NC(=O)[C@H](CC(C)C)NC(=O)[C@H](CC(C)C)NC(=O)[C@@H](NC(=O)[C@H](CCCCN)NC(=O)[C@H](CC(=O)O)NC(=O)[C@H](C)NC(=O)[C@@H](NC(=O)[C@H](CCCCN)NC(=O)[C@H](CCCCN)NC(=O)[C@H](CC(=O)O)NC(=O)[C@@H](NC(=O)[C@@H](N)Cc1cnc[nH]1)C(C)C)C(C)C)C(C)C)C(=O)N[C@@H](CCSC)C(=O)N[C@@H](CCCNC(=N)N)C(=O)N[C@@H](CC(C)C)C(=O)N[C@@H](CC(C)C)C(=O)N[C@H](C(=O)N[C@@H](CCCNC(=N)N)C(=O)N[C@@H](CC(C)C)C(=O)O)[C@@H](C)O [SPINIGERIN] | > 10.9 | 3.05 | > 33.3 | – | – |
| H-GIFDKLAKEISIW-OH | – | > 65.8 | > 65.8 | – | – |
| H-INLKAIAALAKKLL-OH | – | > 67.6 | > 67.6 | – | – |
| H-ILGPVLGLVSDTLDDVLGIL-OH | – | > 49.4 | > 49.4 | – | – |
| H-GWLKKIESIIDAF-OH | > 2.2 | 29.5 | > 65.8 | – | – |
| CC[C@H](C)[C@H](NC(=O)[C@H](CO)NC(=O)[C@H](CC(C)C)NC(=O)[C@H](Cc1ccccc1)NC(=O)CN)C(=O)N[C@@H](CC(C)C)C(=O)N[C@@H](CCCCN)C(=O)N[C@@H](CCCCN)C(=O)N[C@H](C(=O)N[C@@H](CC(C)C)C(=O)N1CCC[C@H]1C(=O)N[C@@H](CCCCN)C(=O)N[C@H](C(=O)N[C@@H](CCSC)C(=O)N[C@@H](C)C(=O)N[C@@H](Cc1cnc[nH]1)C(=O)N[C@@H](CCSC)C(=O)N[C@@H](CCCCN)C(N)=O)C(C)C)C(C)C [MELECTIN] | – | – | 7.75 | – | – |
| H-GLNTLKKVFQGLHEAIKLINNHVQ-OH | – | 35.7 | > 36.8 | – | – |
| H-GLRRLLGRLLRRLGRLLLR-OH | 5.8 | 4.4 | 25.7 | – | – |
| H-GNNRPVYIPQPRPPHPRI-OH [Apidaecin IA] | – | > 47.4 | > 47.4 | – | – |
| H-GIWSDLAEIIKKF-OH | – | – | > 65.8 | – | – |
| Cc1cn([C@H]2C[C@H](N=[N+]=[N-])[C@@H](CO)O2)c(=O)[nH]c1=O [ZIDOVUDINE] | – | – | > 0.5 | – | – |
| H-GKPRPYSPRPTSHPRPIRV-OH [DROSOCIN] | – | > 45.5 | > 45.5 | – | – |
| H-GLRSKIWLWVLLMIWQESNKFKKM-OH | > 1.04 | 31.6 | > 32.9 | – | – |
| H-GMASKAGAIAGKIAKVALKAL-NH2 | – | > 50.8 | > 50.8 | – | – |
| H-GWFDIIKKIASEL-OH | 3.6 | 10.7 | 38.9 | – | – |

| Molecule | selectivity ratio [1] | EC50 [2, 4] [µM] | CC50 at 144 h [3] [µM] | EC50 ([2]; cem-ss) [µM] | Activity (Escherichia coli) |
| --- | --- | --- | --- | --- | --- |
| H-NLVSGLIEARKYLEQLHRKLKNRKV-OH | – | > 33.3 | > 33.3 | – | – |
| H-IWLTALKFLGKHAAKHLAKQQLSKL-OH [Lycotoxin I] | < 0.07 | > 35.2 | 2.4 | – | – |
| H-KGRGKQGGKVRAKAKTRSS-OH [Parasin I] | – | > 50 | > 50 | – | – |
| H-GWFDVVKHIAKRF-NH2 | 3.55 | 2.99 | 10.6 | – | – |
| H-RQRVEELSKFSKKGAAARRRK-OH [Misgurin] | – | > 40 | > 40 | – | – |
| H-GLLGLLGSVVSHVVPAIVGHF-NH2 [Maculatin 1.3] | 2.01 | 4 | 8.02 | – | – |
| CC[C@H](C)[C@H](NC(=O)[C@@H]1CCCN1C(=O)[C@H](Cc1cnc[nH]1)NC(=O)[C@H](CCCCN)NC(=O)[C@@H]1CCCN1C(=O)[C@@H](N)CCCNC(=N)N)C(=O)N[C@@H](CCCCN)C(=O)N[C@@H](Cc1cnc[nH]1)C(=O)N[C@@H](CCC(N)=O)C(=O)NCC(=O)N[C@@H](CC(C)C)C(=O)N1CCC[C@H]1C(=O)N[C@@H](CCC(N)=O)C(=O)N[C@@H](CCC(=O)O)C(=O)N[C@H](C(=O)N[C@@H](CC(C)C)C(=O)N[C@@H](CC(N)=O)C(=O)N[C@@H](CCC(=O)O)C(=O)N[C@@H](CC(N)=O)C(=O)N[C@@H](CC(C)C)C(=O)N[C@@H](CC(C)C)C(=O)N[C@@H](CCCNC(=N)N)C(=O)N[C@@H](Cc1ccccc1)C(=O)O)C(C)C [ISRACIDIN] | – | > 36.2 | > 36.2 | – | – |
| H-GLRSRIWLWVLLMIWQESNRFKRM-OH | > 25.7 | 1.25 | > 32.1 | – | – |
| CC[C@H](C)[C@H](NC(=O)[C@H](CCCCN)NC(=O)[C@H](CCC(=O)O)NC(=O)[C@H](CCCCN)NC(=O)[C@H](CO)NC(=O)[C@H](CCCCN)NC(=O)[C@H](CCCNC(=N)N)NC(=O)[C@H](Cc1ccccc1)NC(=O)[C@H](Cc1ccccc1)NC(=O)[C@H](CC(=O)O)NC(=O)CNC(=O)[C@H](CC(C)C)NC(=O)[C@@H](N)CC(C)C)C(=O)NCC(=O)N[C@@H](CCCCN)C(=O)N[C@@H](CCC(=O)O)C(=O)N[C@@H](Cc1ccccc1)C(=O)N[C@@H](CCCCN)C(=O)N[C@@H](CCCNC(=N)N)C(=O)N[C@H](C(=O)N[C@H](C(=O)N[C@@H](CCC(N)=O)C(=O)N[C@@H](CCCNC(=N)N)C(=O)N[C@H](C(=O)N[C@@H](CCCCN)C(=O)N[C@@H](CC(=O)O)C(=O)N[C@@H](Cc1ccccc1)C(=O)N[C@@H](CC(C)C)C(=O)N[C@@H](CCCNC(=N)N)C(=O)N[C@@H](CC(N)=O)C(=O)N[C@@H](CC(C)C)C(=O)N[C@H](C(=O)N1CCC[C@H]1C(=O)N[C@@H](CCCNC(=N)N)C(=O)N[C@H](C(=O)N[C@@H](CCC(=O)O)C(=O)N[C@@H](CO)C(=O)O)[C@@H](C)O)C(C)C)[C@@H](C)CC)C(C)C)[C@@H](C)CC | – | – | – | – | inactive |
| H-GFKDLLKGAAKALVKTVLF-NH2 [Ascaphin-8] | 2.4 | 1.2 | 2.9 | – | – |
| H-GLWEKIDKFASII-OH | – | > 65.8 | > 65.8 | – | – |
| H-GAWKNFWSSLRKGFYDGEAGRAIRR-OH | – | > 34.1 | > 34.1 | – | – |
| H-SWKSMAKKLKEYMEKLKQRA-OH [Latarcin 3a] | > 1.23 | 32.7 | > 40.3 | – | – |
| H-GFKRIVQRIKDFLRNLV-NH2 | 14.2 | 0.76 | 10.8 | – | – |
| H-FFHHIFRGIVHVGKTIHRLVTG-OH [Piscidin 3] | – | – | 6.9 | – | – |
| H-GFGKAFHSVSNFAKKHKTA-NH2 [STYELIN A] | – | > 48.5 | > 48.5 | – | – |
| H-GFLDIIEKIAKSW-OH | > 6.3 | 10.5 | > 65.8 | – | – |
| H-GIIDIAKKLFESW-OH | > 3.3 | 20.1 | > 65.8 | – | – |
| H-GLADFLNKAVGKVVDFVKS-NH2 [Desertcolin 1] | – | > 49.9 | > 49.9 | – | – |
| H-GLFDIIKKIAESW-OH | 3.2 | 11.7 | 37 | – | – |
| H-SLSRFLRFLKIVYRRAF-NH2 | 10.4 | 0.83 | 8.6 | – | – |
| H-GLKKLLGKLLKKLGKLLLK-OH | < 0.5 | > 47.5 | 25.1 | – | Active |
